{"source": "PubChem BioAssay", "note": "The source made the active and inactive calls.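 Rule for the calls: active = growth inhibition above a set limit, 3 SD over mean compound inhibition, in both replicates (cut at about 43% in these data); inconclusive = above the limit in only one replicate; inactive = at or below the limit in both replicates.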"}
{"assay": "Restrictive medium S. cerevisiae growth inhibition, OD615, pilot screen of yeast lifespan reduction project, restrictive growth control (AID 706);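 note: modified DeaD lifespan yeast strain shifted to restrictive glucose medium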", "conditions": "OD615, 48 h, at 10 µM, stronger effect = higher value", "procedure,_shortened": "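System: Engineered S. cerevisiae DeaD strain | Detection: OD615 | Buffer or medium: CSMM-D glucose medium | Doses: 10 µM compound, 0.25% DMSO | Timing: 4 h pre-growth plus 48 h compound exposure, 30 °C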"}
{"smiles": "COc1ccccc1N=Cc1c(O)n(C)c(=O)n(C)c1=O", "growth inhibition": "1.98% (inactive)"}
{"smiles": "COc1ccc(N2C(=O)CC(N3CC=C(c4ccccc4)CC3)C2=O)cc1", "note": "(stereo not given)", "growth inhibition": "-0.61% (inactive)"}
{"smiles": "Cc1ccc2occ(CN3CC4CC(C3)c3cccc(=O)n3C4)c(=O)c2c1", "note": "(stereo not given)", "growth inhibition": "-17.7% (inactive)"}
{"smiles": "Cc1cc(OCC(=O)OC(C)(C)C)c2c3c(c(=O)oc2c1)CCC3", "growth inhibition": "-17% (inactive)"}
{"smiles": "O=C(c1ccccc1)c1cn(CC(=O)N2CCCC2)c2ccccc12", "growth inhibition": "-16.4% (inactive)"}
{"smiles": "CC12CN3CC(C)(CN(C1)P3(=O)Oc1ccccc1)C2=O", "note": "(stereo not given)", "growth inhibition": "-8.29% (inactive)"}
{"smiles": "COc1ccc(C2C(C(=O)N3CCC4(CC3)OCCO4)c3cc(OC)c(OC)cc3C(=O)N2C)cc1", "note": "(stereo not given)", "growth inhibition": "-29% (inactive)"}
{"smiles": "c1ccc2sc(C3CCCNC3)nc2c1", "note": "(stereo not given)", "growth inhibition": "-19.7% (inactive)"}
{"smiles": "CCOC(=O)C1CCN(/C=C2/C(=O)NC(=O)N(c3ccc(OCC)cc3)C2=O)CC1", "growth inhibition": "-20.2% (inactive)"}
{"smiles": "c1cncc(C2CCCCN2Cc2ccc3c(c2)OCO3)c1", "note": "(stereo not given)", "growth inhibition": "-13% (inactive)"}
{"smiles": "COc1cc2c(cc1OC)-c1c(OC)c(OC)cc3c1C(C2)N(C)CC3", "note": "(stereo not given)", "growth inhibition": "1.99% (inactive)"}
{"smiles": "O=C(O)c1cc2ccccc2oc1=O", "growth inhibition": "-5.03% (inactive)"}
{"smiles": "O=c1c2ccccc2nc(-c2ccco2)n1-c1ccccn1", "growth inhibition": "-7.09% (inactive)"}
{"smiles": "Cc1cccnc1-n1c(-c2ccco2)nc2ccccc2c1=O", "growth inhibition": "-8.26% (inactive)"}
{"smiles": "Nc1ccc(S(=O)(=O)N2CC3CC(C2)c2cccc(=O)n2C3)cc1", "note": "(stereo not given)", "growth inhibition": "1.35% (inactive)"}
{"smiles": "O=C(CN1CC(c2ccccc2)CC1=O)Nc1cccc(F)c1", "note": "(stereo not given)", "growth inhibition": "-5.42% (inactive)"}
{"smiles": "CN(C)C1(c2nnnn2-c2ccc(Cl)cc2)CCCCC1", "growth inhibition": "-18.1% (inactive)"}
{"smiles": "O=c1cccc2n1CC1CC2CN(Cc2ccc3c(c2)OCO3)C1", "note": "(stereo not given)", "growth inhibition": "2.45% (inactive)"}
{"smiles": "O=C(Nc1ccccc1OC(=O)N1CCCCC1)N1CCCCC1", "growth inhibition": "-4.06% (inactive)"}
{"smiles": "CCOC(=O)c1c(C)n(Cc2ccco2)c2ccc(OC)cc12", "growth inhibition": "0.26% (inactive)"}
{"smiles": "Cc1cc(Br)ccc1N1C(=O)CC(=O)NC1=O", "growth inhibition": "7.12% (inactive)"}
{"smiles": "O=C(O)C1CN2CCC1CC2", "note": "(stereo not given)", "growth inhibition": "5.84% (inactive)"}
{"smiles": "O=C(Cc1ccccc1)Oc1cccc(N2C(=O)CCC2=O)c1", "growth inhibition": "-12.2% (inactive)"}
{"smiles": "CCOc1ccc(-n2c(CC)nc3ccccc3c2=O)cc1", "growth inhibition": "-8.86% (inactive)"}
{"smiles": "CCOc1ccccc1C1SCC(=O)Nc2c1c(=O)[nH]n2C(CC)CC", "note": "(stereo not given)", "growth inhibition": "-8.7% (inactive)"}
{"smiles": "C=Cn1ccnc1P(=S)(c1ccn(C)c1)c1nccn1C=C", "growth inhibition": "18.6% (inactive)"}
{"smiles": "O=c1cccc2n1CC1CC2CN(C(c2ccccc2)c2sc3ncnn3c2O)C1", "note": "(stereo not given)", "growth inhibition": "3.32% (inactive)"}
{"smiles": "O=c1c2ccccc2nc(-c2cccs2)n1-c1cnccn1", "growth inhibition": "-2.03% (inactive)"}
{"smiles": "C=Cn1ccnc1P(=S)(c1c(C)nn(-c2ccccc2)c1C)c1nccn1C=C", "growth inhibition": "13.2% (inactive)"}
{"smiles": "O=C(CN1CC(c2ccccc2)CC1=O)Nc1ccc(F)cc1", "note": "(stereo not given)", "growth inhibition": "-4.88% (inactive)"}
{"smiles": "Cc1ccnc(-n2c(C)nc3ccccc3c2=O)c1", "growth inhibition": "-3.79% (inactive)"}
{"smiles": "CCCCCn1c(=O)c(C(=O)Nc2ccncc2)c(O)c2ccccc21", "growth inhibition": "100% (active)"}
{"smiles": "C=Cn1ccnc1P(=S)(c1cc(N(CC)CC)ns1)c1nccn1C=C", "growth inhibition": "21.8% (inactive)"}
{"smiles": "O=C1CC(=O)N(c2ccc(Cl)cc2Cl)C(=O)N1", "growth inhibition": "11.2% (inactive)"}
{"smiles": "COc1ccc(CC2C(=O)NC(=O)N(c3ccccc3)C2=O)c(OC)c1", "note": "(stereo not given)", "growth inhibition": "0.545% (inactive)"}
{"smiles": "O=C(c1ccc2c(c1)OCO2)N1CCC2(CC1)OCCO2", "growth inhibition": "-4.21% (inactive)"}
{"smiles": "CCOC(=O)C1SC2(C(F)(F)C(F)F)CC1(O)c1c(c(OC)c3occc3c1OC)O2", "note": "(stereo not given)", "growth inhibition": "-26.4% (inactive)"}
{"smiles": "CN1CC=C(c2c[nH]c3ccccc23)CC1", "growth inhibition": "10.4% (inactive)"}
{"smiles": "CC12CN3CC(C)(CN(C1)C3c1ccco1)C2=O", "note": "(stereo not given)", "growth inhibition": "-8.04% (inactive)"}
{"smiles": "COc1cc(CN2CC3CC(C2)c2cccc(=O)n2C3)cc(OC)c1OC", "note": "(stereo not given)", "growth inhibition": "-4.6% (inactive)"}
